# Experimental data: paper PMC7113734 (Antiviral Research, 2016)
# Where two headings read alike, the source gives them in different places.
# How the values were obtained:
# hERG = hERG (Homo sapiens, UniProt Q12809); test: Standard hERG test for cardiotoxicity
# [1] = tested on: HIV attachment to HeLa-CD4-LTR-β-gal cells; test: Attachment inhibition assay; format: cell-based, HIV-1; settings: Human immunodeficiency virus 1, read-out: Attachment inhibition EC50 ± SD
# HIV-1IIIB [2] = test: Antiviral activity with added serum proteins in CEM-SS cells; format: cell-based
# HIV strain 92US727 = test: Cell-to-cell virus transmission assay in fresh human PBMCs; format: cell-based, HIV-1
# Outline: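 HIV-infected fresh human PBMCs treated 3 days with six concentrations of test compound. Passaged every 3 days for three passages at fixed compound concentration; 80% of culture volume replaced with fresh compound-containing medium and uninfected cells. Cell-free supernatants collected on sub-culture days for RT activity and extracellular p24 antigen. TCID50 per passage by endpoint dilution.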
# [3] = tested on: drug-resistant HIV-1 strains; test: Antiviral activity against drug-resistant HIV-1 strains in MT-4; format: cell-based; settings: MT-4
# [4] = tested on: IIIB strain of HIV-1 in CEM-SS cells; test: Combination drug interaction evaluation; format: cell-based
# Outline: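 CEM-SS cells infected with HIV-1 IIIB; inhibition of cytopathic effect measured for the test compound in two-drug combinations with known anti-HIV agents. Efficacy and toxicity analysed by Prichard–Shipman MacSynergy II. Expected additive inhibition computed from each agent's single-agent dose–response; inhibition above expected at each concentration calculated at 95%, 99% and 99.9% confidence. −99 to −51 μM2% scored antagonistic; <−100 highly antagonistic.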
# [5] = tested on: clinical HIV-1 subtype B virus 92US723; test: Antiviral activity with added serum proteins in fresh human PBMCs; format: cell-based; settings: 50% human serum, AAGP or HSA vs medium only
# in vitro = settings: human, CC50 (cytotoxic concentration), fresh human PBMCs
# HIV-1IIIB [6] = test: Drug-resistant virus selection by serial dose escalation; format: cell-based; settings: fourteen passages, CEM-SS cells
# [7] = tested on: HL2/3 cells expressing HIV-1 gp120 and gp41 fusing with HeLa-CD4-LTR-β-gal cells; test: Fusion inhibition assay; format: cell-based; settings: Human immunodeficiency virus 1, HL2/3, read-out: Fusion inhibition EC50 ± SD
# Outline: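 HeLa-CD4-LTR-β-Gal cells incubated with test compound for 1 h at 37°C/5% CO2, then co-cultured 48 h with HL2/3 cells. Cells lysed and β-galactosidase expression measured by chemiluminescent Gal-Screen.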
# [8] = tested on: drug resistant clinical HIV isolates; test: Antiviral activity against drug-resistant HIV-1 in PBMCs; format: cell-based; settings: Human immunodeficiency virus 1, PBMC
# HIVIIIB = test: Cell-to-cell virus transmission assay in CEM-SS cells; format: cell-based, HIV-1
# MT-4 cells = test: Toxicity to MT-4 cells; format: cell-based; settings: all assays
# [9] = tested on: influenza A virus type H1N1; test: DMID antiviral screening, influenza A; format: cell-based
# HIV-1 protease = HIV-1 protease (Human immunodeficiency virus type 1 group M subtype B, UniProt P04585); test: HIV-1 protease inhibition assay; format: biochemical
# HIV-1 integrase = HIV-1 integrase (Human immunodeficiency virus type 1 group M subtype B, UniProt P04585); test: HIV-1 integrase inhibition assay; format: biochemical
# wild type HIV-1 RT = wild type HIV-1 RT (Human immunodeficiency virus type 1 group M subtype B, UniProt P04585); test: Biochemical RT inhibition assay
# Pharmacokinetics in rats = format: in vivo; settings: male, Sprague-Dawley, rat, plasma, po, 1000 mg/kg
# Outline: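 Male Sprague-Dawley rats, n = 3 per route. Prodrug given as IV bolus (50 mg/kg, 12.5 mg/mL in 5% DMSO/50% PEG300 in saline) or PO (1000 mg/kg, […] in 2% CMC suspension). Blood sampled over 24 h into sodium fluoride plus citric acid, kept on wet ice <10 min, then centrifuged at 4 °C. Plasma stored at −80 °C; prodrug and active metabolite quantified by UPLC-MS/MS (prodrug LLOQ 0.10 ng/mL).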
# cytochrome P450 enzymes = test: Inhibition of cytochrome P450 enzymes; format: in vitro ADME
# Sequence of hERG (Q12809 whole entry): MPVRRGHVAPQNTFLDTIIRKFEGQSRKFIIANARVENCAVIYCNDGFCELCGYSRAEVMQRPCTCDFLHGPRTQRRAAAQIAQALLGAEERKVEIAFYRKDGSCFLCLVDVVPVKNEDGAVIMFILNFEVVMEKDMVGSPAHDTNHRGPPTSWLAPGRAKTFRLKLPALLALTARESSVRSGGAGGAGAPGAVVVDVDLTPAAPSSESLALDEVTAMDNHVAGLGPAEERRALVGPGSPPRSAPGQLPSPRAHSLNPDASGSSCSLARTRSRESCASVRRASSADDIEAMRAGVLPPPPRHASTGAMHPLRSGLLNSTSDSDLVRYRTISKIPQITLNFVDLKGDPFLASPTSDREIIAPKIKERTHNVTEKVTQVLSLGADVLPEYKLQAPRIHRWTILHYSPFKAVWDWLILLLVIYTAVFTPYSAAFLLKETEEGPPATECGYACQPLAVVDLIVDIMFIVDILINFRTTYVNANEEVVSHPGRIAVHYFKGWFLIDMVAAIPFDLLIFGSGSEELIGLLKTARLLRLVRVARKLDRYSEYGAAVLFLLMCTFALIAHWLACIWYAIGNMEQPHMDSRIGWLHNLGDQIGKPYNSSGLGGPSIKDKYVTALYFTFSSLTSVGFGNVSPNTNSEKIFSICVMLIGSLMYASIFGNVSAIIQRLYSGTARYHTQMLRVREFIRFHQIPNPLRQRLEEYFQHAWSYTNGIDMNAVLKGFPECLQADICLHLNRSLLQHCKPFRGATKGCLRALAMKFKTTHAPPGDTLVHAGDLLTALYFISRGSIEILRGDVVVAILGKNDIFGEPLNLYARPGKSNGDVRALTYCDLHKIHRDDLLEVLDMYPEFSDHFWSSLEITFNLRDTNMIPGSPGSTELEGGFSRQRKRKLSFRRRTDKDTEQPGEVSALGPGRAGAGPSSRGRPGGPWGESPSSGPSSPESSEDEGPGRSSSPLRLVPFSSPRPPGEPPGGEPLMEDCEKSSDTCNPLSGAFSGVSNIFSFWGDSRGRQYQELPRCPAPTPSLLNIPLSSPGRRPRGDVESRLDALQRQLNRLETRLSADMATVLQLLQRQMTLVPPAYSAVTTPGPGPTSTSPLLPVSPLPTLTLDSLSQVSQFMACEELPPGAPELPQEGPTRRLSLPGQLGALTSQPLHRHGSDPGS
compound,measurement,setting,value
"NC(=O)CCNC(=O)c1ccccc1S [MDH-1-38, N-(3-amino-3-oxopropyl)-2-mercaptobenzamide]",hERG test for cardiotoxicity,hERG,negative
same,EC50,[1],44.4 ± 7.21 µM
same,fold decrease in potency,HIV-1IIIB [2]; in the presence of 50% human AB serum,~4.5 fold
same,fold decrease in potency,HIV-1IIIB [2]; in the presence of HSA (10 mg/mL),4.5 fold
same,RT,"HIV strain 92US727; Passage 1, 3.25 μM",216 cpm
same,TCID50/mL,"HIV strain 92US727; Passage 1, 3.25 μM",3.75 × 10^2 TCID50/mL
same,p24,"HIV strain 92US727; Passage 1, 3.25 μM",816 pg/mL
same,RT,"HIV strain 92US727; Passage 2, 3.25 μM",730 cpm
same,TCID50/mL,"HIV strain 92US727; Passage 2, 3.25 μM",4.90 × 10^3 TCID50/mL
same,p24,"HIV strain 92US727; Passage 2, 3.25 μM",2642 pg/mL
same,RT,"HIV strain 92US727; Passage 3, 3.25 μM","11,080 cpm"
same,TCID50/mL,"HIV strain 92US727; Passage 3, 3.25 μM",2.17 × 10^4 TCID50/mL
same,p24,"HIV strain 92US727; Passage 3, 3.25 μM","55,429 pg/mL"
same,EC50,"[3]; Human immunodeficiency virus 1, read-out: Mean EC50 ± SD, AZT- and NNRTI-resistant, RT 4xAZT/L100I",3.59 ± 1.25 µM
same,EC50,"[3]; Human immunodeficiency virus 1, read-out: Mean EC50 ± SD, AZT- and NNRTI-resistant, RT 4xAZT/Y181C",4.87 ± 0.22 µM
same,EC50,"[3]; Human immunodeficiency virus 1, read-out: Mean EC50 ± SD, AZT-resistant, RT 4xAZT (D67N/K70R/T215Y/K219Q)",3.31 ± 2.2 µM
same,EC50,"[3]; Human immunodeficiency virus 1, read-out: Mean EC50 ± SD, Atazanavir-resistant, PR I50L",0.82 ± 0.37 µM
same,EC50,"[3]; Human immunodeficiency virus 1, read-out: Mean EC50 ± SD, Didanosine-resistant, RT L74V",3.93 ± 2.33 µM
same,EC50,"[3]; Human immunodeficiency virus 1, read-out: Mean EC50 ± SD, Enfuviritide-resistant, Env V38A/N126K",7.09 ± 0.03 µM
same,EC50,"[3]; Human immunodeficiency virus 1, read-out: Mean EC50 ± SD, Indinavir-, Ritonavir-resistant, PR I84V",2.54 ± 0.93 µM
same,EC50,"[3]; Human immunodeficiency virus 1, read-out: Mean EC50 ± SD, Indinavir-, Ritonavir-resistant, PR V82A",10.3 ± 5.34 µM
same,EC50,"[3]; Human immunodeficiency virus 1, read-out: Mean EC50 ± SD, Indinavir-, Ritonavir-resistant, PR V82F/I84V",4.1 ± 0.47 µM
same,EC50,"[3]; Human immunodeficiency virus 1, read-out: Mean EC50 ± SD, Lamivudine-resistant, RT M184V",2.7 ± 1.52 µM
same,EC50,"[3]; Human immunodeficiency virus 1, read-out: Mean EC50 ± SD, NNRTI-resistant, RT K103N/Y181C",8.03 ± 1.45 µM
same,EC50,"[3]; Human immunodeficiency virus 1, read-out: Mean EC50 ± SD, NNRTI-resistant, RT K103N",3.97 ± 1.31 µM
same,EC50,"[3]; Human immunodeficiency virus 1, read-out: Mean EC50 ± SD, NNRTI-resistant, RT L100I",1.22 ± 0.01 µM
same,EC50,"[3]; Human immunodeficiency virus 1, read-out: Mean EC50 ± SD, NNRTI-resistant, RT V106A",2.74 ± 2.17 µM
same,EC50,"[3]; Human immunodeficiency virus 1, read-out: Mean EC50 ± SD, NNRTI-resistant, RT V108I",3.84 ± 1.6 µM
same,EC50,"[3]; Human immunodeficiency virus 1, read-out: Mean EC50 ± SD, NNRTI-resistant, RT V179D",3.57 ± 1.81 µM
same,EC50,"[3]; Human immunodeficiency virus 1, read-out: Mean EC50 ± SD, NNRTI-resistant, RT Y181C",3.99 ± 1.59 µM
same,EC50,"[3]; Human immunodeficiency virus 1, read-out: Mean EC50 ± SD, NNRTI-resistant, RT Y188C",3.37 ± 2.15 µM
same,EC50,"[3]; Human immunodeficiency virus 1, read-out: Mean EC50 ± SD, Raltegravir-resistant, IN Q148H/G140S",3.39 ± 2.15 µM
same,EC50,"[3]; Human immunodeficiency virus 1, read-out: Mean EC50 ± SD, Saquinavir-resistant, PR G48V/L90M",1 ± 0.34 µM
same,EC50,"[3]; Human immunodeficiency virus 1, read-out: Mean EC50 ± SD, Tenofovir-resistant, RT K65R",4.29 ± 0.64 µM
same,mean synergy volume,[4]; in combination with amprenavir,101 ± 61 μM^2%
same,mean synergy volume,[4]; in combination with dolutegravir,95.7 ± 44.3 μM^2%
same,mean synergy volume,[4]; in combination with enfuviritide,80.8 ± 32.9 μM^2%
same,mean synergy volume,[4]; in combination with lopinavir,108 ± 64.5 μM^2%
same,mean synergy volume,[4]; in combination with nelfinavir,498 ± 288 μM^2%
same,mean synergy volume,[4]; in combination with ritonavir,282 ± 111 μM^2%
same,change in antiviral activity with serum protein additives,[5],no significant change in antiviral activity
same,CC50,in vitro,> 231 µM
same,selection of resistant virus,HIV-1IIIB [6],did not result in resistance
same,EC50,[7],83.3 ± 26.4 µM
same,EC50,"[8]; read-out: PBMC/HIV-1 EC50 ± SD, Multi-drug resistant AD. MDR",10.6 ± 6.95 µM
same,EC50,"[8]; read-out: PBMC/HIV-1 EC50 ± SD, Multi-drug resistant MDR769",3.5 ± 1.45 µM
same,EC50,"[8]; read-out: PBMC/HIV-1 EC50 ± SD, NNRTI-resistant A17R",11.4 ± 8.47 µM
same,EC50,"[8]; read-out: PBMC/HIV-1 EC50 ± SD, NNRTI-resistant N119",2.58 ± 2.52 µM
same,EC50,"[8]; read-out: PBMC/HIV-1 EC50 ± SD, PI-resistant 144-44",9.78 ± 8.23 µM
same,EC50,"[8]; read-out: PBMC/HIV-1 EC50 ± SD, PI-resistant 1002-60",2.04 ± 1.03 µM
same,EC50,"[8]; read-out: PBMC/HIV-1 EC50 ± SD, PI-resistant 1022-48",0.98 ± 0.64 µM
same,EC50,"[8]; read-out: PBMC/HIV-1 EC50 ± SD, PI-resistant 1026-60",2.67 ± 0.4 µM
same,EC50,"[8]; read-out: PBMC/HIV-1 EC50 ± SD, PI-resistant 1064-52",3.06 ± 0.28 µM
same,EC50,"[8]; read-out: PBMC/HIV-1 EC50 ± SD, Wild Type 92US727",3.32 ± 1.95 µM
same,RT,"HIVIIIB; Passage 1, 2 μM",22 cpm
same,TCID50/mL,"HIVIIIB; Passage 1, 2 μM",0 TCID50/mL
same,p24,"HIVIIIB; Passage 1, 2 μM",619 pg/mL
same,RT,"HIVIIIB; Passage 2, 2 μM",185 cpm
same,TCID50/mL,"HIVIIIB; Passage 2, 2 μM",2.46 × 10^5 TCID50/mL
same,p24,"HIVIIIB; Passage 2, 2 μM","28,255 pg/mL"
same,RT,"HIVIIIB; Passage 3, 2 μM",2820 cpm
same,TCID50/mL,"HIVIIIB; Passage 3, 2 μM",2.41 × 10^4 TCID50/mL
same,p24,"HIVIIIB; Passage 3, 2 μM","394,996 pg/mL"
same,non-toxic up to high test concentration,MT-4 cells,> 100 µM
same,antiviral activity,[9],failed to show any activity
same,EC50,HIV-1 protease,> 100 µM
same,EC50,HIV-1 integrase,> 100 µM
same,EC50,wild type HIV-1 RT,> 100 µM
same,bioavailability,Pharmacokinetics in rats,64%
same,inhibition of cytochrome P450 enzymes,cytochrome P450 enzymes,neither NS1040 nor MDH-1-38 had significant inhibitory activity
